Source: PubChem BioAssay
CHT PAM = allosteric activators of human choline transporter CHT. Q9GZV3. CHT-expressing cells, membrane potential dye, choline EC20; hits give high values; LV-AA mutant CHT in HEK293 cells. B-score at 10 µM. hit rate 0.49% among 310,000. AID 488977;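 active means initial fluorescence not abnormally high and integrated response B-score, plate-corrected, over 3 SD above library mean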
Target sequence (Q9GZV3 whole entry, looked up): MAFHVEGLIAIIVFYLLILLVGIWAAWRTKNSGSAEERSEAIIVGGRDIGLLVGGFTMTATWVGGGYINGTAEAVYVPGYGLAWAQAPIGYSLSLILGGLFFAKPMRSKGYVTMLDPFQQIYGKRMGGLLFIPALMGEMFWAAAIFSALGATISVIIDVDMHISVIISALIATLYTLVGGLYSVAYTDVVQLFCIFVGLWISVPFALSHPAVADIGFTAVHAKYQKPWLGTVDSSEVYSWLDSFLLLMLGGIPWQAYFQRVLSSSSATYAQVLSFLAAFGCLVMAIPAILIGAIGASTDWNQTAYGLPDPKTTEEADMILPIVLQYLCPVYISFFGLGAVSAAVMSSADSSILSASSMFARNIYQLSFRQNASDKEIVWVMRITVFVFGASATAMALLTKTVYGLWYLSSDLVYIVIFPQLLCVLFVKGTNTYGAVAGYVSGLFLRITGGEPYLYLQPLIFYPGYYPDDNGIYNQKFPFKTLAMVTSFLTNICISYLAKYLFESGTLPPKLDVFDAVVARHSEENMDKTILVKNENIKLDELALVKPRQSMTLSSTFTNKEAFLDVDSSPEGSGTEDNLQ
ANO1 activ = activators or potentiators of mouse TMEM16A chloride channel; Q8BHY3; HEK293 TMEM16A/YFP-H148Q/I152L, iodide quench fluorescence; hits give low values; B-score at 10 µM; hit rate 0.3% among 340,000; AID 623877;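 active means fluorescence-ratio B-score plate-corrected deviation score at least 3 library SD below zero, with starting fluorescence score within 5 deviations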;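 further: channel opened by trigger with iodide after compound preincubation; score built on the fluorescence ratio of max minus min over baseline; more negative score means more quench and so TMEM16A activation or potentiation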
IMP-1 inhibitor = blocks Pseudomonas aeruginosa IMP-1 metallo-beta-lactamase; purified IMP-1, nitrocefin hydrolysis, epi-absorbance fluorescence; hit rate 0.45% among 290,000; inhibition, % at 5.6 µM; AID 1556;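 active means inhibition above the mean plus 3 SD of all compounds in the same screening run, cut at about 4.5% in these data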;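 further: 0% = IMP-1 with DMSO and 100% = DMSO wells lacking enzyme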
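Assay system: purified IMP-1; Quantity: IMP-1 0.2 nM before substrate addition; Medium: HEPES buffer pH 7.1 with ZnSO4 and Brij 35; Incubation: 15 min enzyme–compound preincubation, then 25 min nitrocefin reaction, 25 °C; Signal: fluorescence quenching readout, ex 480/em 530 nm; Controls: DMSO with and without IMP-1; Repeats: singlicate testing.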
CHT block = inhibitors of human choline transporter CHT; Q9GZV3; CHT-expressing cells, membrane potential dye, choline response; hits give low values; B-score at 10 µM; hit rate 0.86% among 310,000; AID 488975;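 active means B-score over 3 SD under the library average, and starting fluorescence ratio not unusually high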;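 further: choline stimulus applied at its EC90 after an EC20 pre-addition; B-score computed on integrated fluorescence ratio after choline addition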
VIM-2 inh = inhibitors of Pseudomonas aeruginosa VIM-2 metallo-beta-lactamase. purified VIM-2, nitrocefin hydrolysis, epi-absorbance fluorescence. inhibition, % at 5.6 µM. hit rate 0.89% among 290,000;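 active means inhibition above the mean of all tested compounds plus 3 SD, cutoff set per screening run, cut at about 7.5% in these data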;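 further: red hydrolysis product quenches plate fluorescence so inhibitors raise well fluorescence; 0% = enzyme with DMSO and 100% = DMSO without enzyme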
TMEM16A inh = mouse TMEM16A channel inhibition, primary screen | hit rate 1.2% among 310,000 | AID 588511 | normalized B-score (activity score, 25-100; higher = stronger inhibition) at 10 µM | HEK293 TMEM16A/YFP iodide influx fluorescence, ionomycin;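 active means ratio plate-corrected score three or more library SD toward inhibition, starting fluorescence score within five deviations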;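 further: score derived from kinetic fluorescence span divided by baseline fluorescence per well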
The depositor's hits bear a star; i = inactive; / = no result given; ! = not active in a repeat. Only some compounds are listed: those with a hit (about 3.4% of all), similar ones and a draw of the others.

SMILES	CHT PAM	ANO1 activ	IMP-1 inhibitor	CHT block	VIM-2 inh	TMEM16A inh
COc1ccc(S(=O)(=O)NC2CCc3ccccc32)cc1OC (stereo unspecified)	i	i	1	i	1	i
CCCCCCCCCCS(=O)(=O)N/N=C/c1ccc([N+](=O)[O-])cc1	i	i	-5	i	-3	100*
Cc1ccccc1NC(=O)CC(O)(C(F)(F)F)C(F)(F)F	i	i	0	i	1	i
O=C(NCCc1ccccc1Cl)C1CCC(=O)N(CC2CCCCC2)C1 (stereo unspecified)	i	i	1	i	3	i
CCOC(=O)c1ccc2ncc(C(=O)OCC)c(Nc3ccc(N4CCOCC4)cc3)c2c1	i	i	-2	i	-2	i
CCC(=O)Nc1ccc(NC(=O)CSc2nnnn2Cc2ccccc2)cc1C	/	i	-3	/	-5	/
COc1ccc(N(CC(=O)O)S(=O)(=O)c2ccc(C)cc2)cc1Cl	i	i	-1	i	11*	i
COc1ccc2nc(SCCOC(=O)Nc3ccc(Cl)cc3)nc(C)c2c1	i	i	-1	i	2	25*
Cc1nc2ccccc2c(N)c1C(=O)/C=C/c1ccccc1	i	i	-1	i	-2	i
Cc1c(CN2CCC(CO)(Cc3cccc(C(F)(F)F)c3)CC2)c2ccccc2n1C	i	i	0	i	-1	i
CCCCC(=O)N1CCN(c2nc3ccc(Cl)cc3s2)CC1	i	i	0	i	1	25*
COC(=O)c1cc(OC)c(OC)cc1N=CC1=C(O)CC(C)(C)CC1=O	i	i	5.1*	i	1	i
CC(C)Cc1nnc(NS(=O)(=O)Cc2ccccc2)s1	i	i	-4	i	10*	i
CCOc1ccc(CCNS(=O)(=O)c2cc3c(cc2C)NC(=O)CO3)cc1OCC	i	i	-1	i	-1	i
Cc1ccc(N=Cc2c(C)[nH]n(-c3nc4ccccc4[nH]3)c2=O)cc1	i	i	5.0*	i	-1	i
Cc1ccc(S(=O)(=O)N2[C@@H](c3ccc(Cl)cc3)C(C(=O)O)=CC[C@H]2c2ccc(C(C)C)cc2)cc1	i	i	/	i	/	100*
CC(C)N1C(=O)S/C(=C/c2ccc(Sc3nc4ccccc4[nH]3)o2)C1=O	i	i	-5	i	-3	100*
CN(C)c1c([N+](=O)[O-])ncn1C	i	-9.6*	-4	i	-2	i
CCCCn1c(N)c(N(CC(C)C)C(=O)CCCc2nc3ccccc3c(=O)[nH]2)c(=O)[nH]c1=O	i	i	/	i	/	i
Cc1cccc2nc(COc3ccc(-c4ccccc4)cc3)cn12	i	/	-3	i	0	100*
COc1ccc(NS(=O)(=O)c2ccc(-n3nnc4ccccc43)c([N+](=O)[O-])c2)cc1	i	i	-5	i	-3	25*
COc1ccc2c(c1OC)C(=O)OC2C1c2c(cc3c(c2OC)OCO3)CCN1C (stereo unspecified)	i	i	-3	i	0	i
COc1ccc(CNC(=O)c2csc(Cc3ccc(OC)cc3)n2)cc1	i	i	-1	i	-2	i
Cn1c(SCC(=O)c2cc3ccccc3o2)nnc1-c1ccccc1	i	i	-2	i	-5	i
O=S(=O)(Nc1ccccc1N1CCCCC1)c1ccc(F)cc1	i	i	4.7*	i	0	i
SMILES	CHT PAM	ANO1 activ	IMP-1 inhibitor	CHT block	VIM-2 inh	TMEM16A inh
Cc1cnc(C(=O)OCC(=O)NC2CCCCCCC2)cn1	i	i	0	i	-2	i
c1ccc2c(N3CCCCC3)nc(N3CCCC3)nc2c1	i	i	-3	i	11*	i
CCCCN(CC)CCCNC(=S)Nc1ccc2nc(N3CCN(CC)CC3)cc(C)c2c1	i	i	-2	-11*	4	i
Cc1nnc(SCCOC(N)=O)n1C	/	i	-4	/	0	/
Cc1ccc(-c2nnc3ccc(SCC(=O)Nc4cc(C)on4)nn23)cc1	i	i	-4	i	1	i
CCN1CCc2c(sc(NC(=O)c3ccc(S(=O)(=O)N4CCCC4)cc3)c2C(=O)NC)C1	i	i	0	i	8.7*	i
CC1CCCCN1C(=O)CN1CCN(S(=O)(=O)c2ccc(Br)cc2Cl)CC1 (stereo unspecified)	/	i	/	/	/	/
CSc1ccccc1NC(=O)CN(C)Cc1cccc(Cl)c1	i	-39*	-2	i	-1	i
O=C(CCCn1c(=O)[nH]c2ccccc2c1=O)NC1CCCCCC1	i	i	-3	i	-1	i
Cn1c(=O)cc(Cl)[nH]c1=O	i	i	-2	i	-1	i
CCCCCc1ccc(OCCCC[n+]2ccc(C)cc2)c(CCCCC)c1	i	i	-4	i	-5	100*
Cc1nc2ccccc2c2oc(C(=O)N3CCN(C(=O)c4ccco4)CC3)cc12	i	i	-3	i	8.8*	i
O=c1[nH]c2ccccc2nc1NCCN1CCOCC1	i	i	-4	i	-3	i
Cc1ccc(O)c(N=Cc2cc(Cc3ccccc3)cc([N+](=O)[O-])c2O)c1	/	i	11*	/	-2	/
Cc1nn(C)cc1/C=N/NC(=O)c1ccc2c(c1)OCO2	i	i	-2	i	-5	i
CC1=CC(C)(C)N(C(=O)CNC2CCCC2)c2cc(C)ccc21	i	i	34*	i	-5	i
CCOc1cc2c(cc1O)C(=NOC)CC1C2CCC2(C)C(O)CCC12 (stereo unspecified)	/	-6.6*	/	/	/	/
COc1ccc2nc(Nc3nc(CSc4nnnn4-c4ccccc4)cc(=O)[nH]3)nc(C)c2c1	i	i	4.9*	i	1	i
COc1cc(/C=C/C(=O)Nc2ccc(S(=O)(=O)Nc3ncccn3)cc2)ccc1OCC#N	/	i	/	/	/	/
O=C(CN1c2cccc3cccc(c23)S1(=O)=O)Nc1ccc(F)c(F)c1F	/	-5.1*	/	/	/	/
COc1ccc(N(CN2C(=O)c3ccccc3C2=O)C(=O)C(C)C)cc1	i	i	-2	i	0	i
O=C(COC(=O)c1ccccc1NC(=O)c1ccccc1)c1ccc([N+](=O)[O-])cc1	6.4*	i	-2	i	-1	i
O=C(O)c1cc(Cl)c2c(c1)[C@@H]1C=CC[C@@H]1[C@H](c1ccc(S(=O)(=O)N3CCOCC3)cc1)N2	i	i	11*	i	1	i
Cc1sc2ncnc(N3CCC(C(=O)NNC(=O)COc4ccc(Br)cc4)CC3)c2c1C	i	i	/	i	/	100*
